From ChEMBL document CHEMBL4014350, “Alkoxyurea-Based Histone Deacetylase Inhibitors Increase Cisplatin Potency in Chemoresistant Cancer Cell Lines” (J Med Chem, 2017) come the findings set out here.

Bounds are passed on as bounds.

The species named for assay [1] is Homo sapiens. The assay can be described thus: Selectivity ratio of IC50 for HDAC in human A2780 cells to IC50 for HDAC in human A2780CisR cells. It counts as cell-based.
Assay [2] relates to CAL-27. The assay can be described thus: Antiproliferative activity against human CAL27 cells measured after 72 hrs by MTT assay. Format: functional, cell-based. The following applies: CAL-27, 72 h. For orientation: Formazan colour is commonly taken as a measure of viable cells.
Assay [3] has as its target T1, Histone deacetylase 1/6 (Homo sapiens) (UniProt Q13547+Q9UBN7). Put plainly: Inhibition of HDAC1/HDAC6 in human Cal27CisR cells assessed as potentiation of 3.16 uM cisplatin-induced cytotoxicity by measuring combination index at 500 nM preincubated for 48 hrs followed by cisplatin treatment measured after 72 hrs by MTT assay.
The target in assay [4] is T1, Histone deacetylase 1/6 (Homo sapiens). Put plainly: Inhibition of HDAC1/HDAC6 in human Cal27CisR cells assessed as potentiation of 10 uM cisplatin-induced cytotoxicity by measuring combination index at 700 nM preincubated for 48 hrs followed by cisplatin treatment measured after 72 hrs by MTT assay.
The subject of assay [5] is CAL-27. Put plainly: Potentiation of 1 uM cisplatin-induced cytotoxicity against human CAL27 cells assessed as decrease in cell viability by measuring combination index at 500 uM preincubated for 48 hrs followed by cisplatin treatment measured after 72 hrs by MTT assay. It counts as functional. In outline:
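HDAC inhibitor was added 48 h before cisplatin, then cells were exposed to cisplatin for 72 h and viability was read by MTT assay. Combination index was computed by the Chou–Talalay method: CI > 1 is antagonism, CI = 1 additive, CI < 0.9 synergism. Points with fraction affected below 0.20 were flagged.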

Assay [6] concerns CAL-27. The assay can be described thus: Potentiation of 0.316 uM cisplatin-induced cytotoxicity against human CAL27 cells assessed as decrease in cell viability by measuring combination index at 600 uM preincubated for 48 hrs followed by cisplatin treatment measured after 72 hrs by MTT assay. It counts as functional. Particulars: in the assay text read “at 600 nM” for “at 600 uM”. In a few lines:
(§1)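 Cal27 and cisplatin-resistant Cal27CisR cells were preincubated with the HDAC inhibitor for 48 h, then given cisplatin in combination. Viability was read by MTT after 72 h. The combination index was computed by the Chou–Talalay method: CI > 1 is antagonism, CI = 1 is additive, and CI < 0.9 is synergism. Points with fraction affected below 0.20 were flagged.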

For assay [7], the species on record is Homo sapiens. Put plainly: Selectivity ratio of IC50 for recombinant human N-terminal GST-tagged/C-terminal His-tagged HDAC4 to IC50 for full length human recombinant N-terminal GST-tagged HDAC6 expressed in baculovirus infected sf9 cells. In outline: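 Ratio of isolated-enzyme IC50 values. The HDAC4 IC50 was determined in duplicate by an external contract service. The HDAC6 IC50 was the mean ± SD of three independent experiments.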

Assay [8] concerns the target T2, Protein deacetylase HDAC6 (Homo sapiens, UniProt Q9UBN7).
T2 sequence (Q9UBN7 whole entry): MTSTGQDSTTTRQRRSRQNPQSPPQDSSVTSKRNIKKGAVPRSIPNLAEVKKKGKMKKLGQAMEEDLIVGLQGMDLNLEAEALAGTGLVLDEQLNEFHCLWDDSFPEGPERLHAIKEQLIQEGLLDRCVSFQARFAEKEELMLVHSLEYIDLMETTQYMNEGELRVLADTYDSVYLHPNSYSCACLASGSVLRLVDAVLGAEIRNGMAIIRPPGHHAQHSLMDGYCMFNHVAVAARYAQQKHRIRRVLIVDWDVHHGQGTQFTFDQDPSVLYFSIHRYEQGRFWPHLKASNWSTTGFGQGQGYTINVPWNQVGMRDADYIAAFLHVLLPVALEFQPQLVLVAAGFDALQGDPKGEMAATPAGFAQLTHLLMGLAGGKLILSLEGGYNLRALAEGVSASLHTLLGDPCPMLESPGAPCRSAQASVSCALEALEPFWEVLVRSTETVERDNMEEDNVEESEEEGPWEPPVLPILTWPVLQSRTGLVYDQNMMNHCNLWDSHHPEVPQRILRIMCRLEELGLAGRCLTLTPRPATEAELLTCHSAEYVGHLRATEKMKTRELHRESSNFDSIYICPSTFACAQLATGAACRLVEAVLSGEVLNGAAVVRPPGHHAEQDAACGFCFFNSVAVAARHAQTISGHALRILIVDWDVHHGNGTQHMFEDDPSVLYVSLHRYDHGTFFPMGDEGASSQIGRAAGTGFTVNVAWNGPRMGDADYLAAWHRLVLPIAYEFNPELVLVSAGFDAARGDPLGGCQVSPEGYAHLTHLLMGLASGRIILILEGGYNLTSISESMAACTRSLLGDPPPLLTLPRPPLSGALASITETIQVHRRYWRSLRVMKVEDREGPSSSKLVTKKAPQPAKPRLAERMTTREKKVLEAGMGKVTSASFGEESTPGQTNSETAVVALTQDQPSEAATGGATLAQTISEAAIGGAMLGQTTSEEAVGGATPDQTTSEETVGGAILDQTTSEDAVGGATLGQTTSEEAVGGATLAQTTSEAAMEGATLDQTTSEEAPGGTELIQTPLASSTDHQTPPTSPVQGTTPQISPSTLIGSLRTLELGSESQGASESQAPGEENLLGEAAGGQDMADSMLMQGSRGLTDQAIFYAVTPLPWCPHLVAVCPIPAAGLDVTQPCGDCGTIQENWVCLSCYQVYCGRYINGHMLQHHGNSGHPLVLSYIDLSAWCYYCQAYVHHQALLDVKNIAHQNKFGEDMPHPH
The assay can be described thus: Inhibition of full length human recombinant N-terminal GST-tagged HDAC6 expressed in baculovirus infected sf9 cells Z-(Ac)Lys-AMC as substrate measured after 90 mins by fluorescence assay.

The target in assay [9] is T1, Histone deacetylase 1/6 (Homo sapiens). Put plainly: Inhibition of HDAC1/HDAC6 in human Cal27CisR cells assessed as potentiation of 20 uM cisplatin-induced cytotoxicity by measuring combination index at 800 nM preincubated for 48 hrs followed by cisplatin treatment measured after 72 hrs by MTT assay.
The target is the same in assay [10]. Put plainly: Inhibition of HDAC1/HDAC6 in human Cal27CisR cells assessed as potentiation of 3.16 uM cisplatin-induced cytotoxicity by measuring combination index at 600 nM preincubated for 48 hrs followed by cisplatin treatment measured after 72 hrs by MTT assay.
Assay [11] shares this target. Put plainly: Inhibition of HDAC1/HDAC6 in human Cal27CisR cells assessed as potentiation of 10 uM cisplatin-induced cytotoxicity by measuring combination index at 800 nM preincubated for 48 hrs followed by cisplatin treatment measured after 72 hrs by MTT assay.
Assay [12] shares this target. The assay can be described thus: Inhibition of HDAC1/HDAC6 in human Cal27CisR cells assessed as potentiation of 5 uM cisplatin-induced cytotoxicity by measuring combination index at 700 uM preincubated for 48 hrs followed by cisplatin treatment measured after 72 hrs by MTT assay. Format: cell-based. In outline: as §1

T1 sequence (Q13547 whole entry, looked up, one chain of several): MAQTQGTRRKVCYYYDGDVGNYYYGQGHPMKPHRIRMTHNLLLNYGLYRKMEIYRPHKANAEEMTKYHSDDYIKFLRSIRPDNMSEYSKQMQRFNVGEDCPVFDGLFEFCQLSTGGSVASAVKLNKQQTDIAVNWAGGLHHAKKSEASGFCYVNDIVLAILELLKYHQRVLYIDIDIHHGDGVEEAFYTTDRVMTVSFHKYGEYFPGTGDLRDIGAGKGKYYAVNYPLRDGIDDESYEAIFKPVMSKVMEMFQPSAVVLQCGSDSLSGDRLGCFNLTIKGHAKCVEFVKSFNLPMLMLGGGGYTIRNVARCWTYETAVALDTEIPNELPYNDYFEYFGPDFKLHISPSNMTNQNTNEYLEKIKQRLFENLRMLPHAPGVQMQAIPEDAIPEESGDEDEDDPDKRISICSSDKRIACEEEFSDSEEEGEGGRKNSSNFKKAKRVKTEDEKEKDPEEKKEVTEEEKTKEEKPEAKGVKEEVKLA

Usually IC50 stands for the concentration that inhibits the measured activity by half. For the compound `COc1cc(NC(=O)NOCCCCCC(=O)NO)c2ncccc2c1`, the figures for the Ratio IC50 in assay [1] and in assay [7] were 2 to 3.4 and > 3500, respectively. Also, the figures for the IC50 in assay [2] and in [8] were 900 nM and 6.1 nM, respectively. Also, the CI in assay [3] was < 0.2; in [4] it was 0.33; in assay [5], 0.67; in [6] it was 0.79; in assay [9], 0.37; in [10], < 0.2. The CI in assay [11] was found to be 0.35; in assay [12], 0.41.

Consider `COc1cc(NC(=O)NOCCCCCC(=O)NO)c2nccc(C)c2c1`, for which the Ratio IC50 was 2 to 3.4 in [1] and > 3500 in assay [7]. Besides, the IC50 worked out at 600 nM in [2] and 24.8 nM in assay [8]. Moreover, the CI is 0.71 in assay [3]; 0.21 in assay [4]; 0.37 in assay [5]; 0.93 in [6]; 0.28 in assay [9]; 0.51 in assay [10]. Also, the CI in [11] stood at 0.23; in [12] it was 0.21.

Consider `COc1cc(NC(=O)NOCCCCCC(=O)NO)c2nc(OC)cc(C)c2c1`, for which the figures for the Ratio IC50 in [1] and in [7] were 2 to 3.4 and > 3500, respectively. Besides, the IC50 in [2] worked out at 1000 nM; in assay [8] it was 2.8 nM. In addition, the CI came to 0.26 in assay [3]; 0.2 in assay [4]; 0.5 in assay [5]; 0.71 in [6]; 0.21 in assay [9]; 0.24 in assay [10]. In addition, the CI in assay [11] and in [12] was 0.23 in each case.
